Measurements: ChEMBL document CHEMBL2163281, “p-(4-Azipentyl)propofol: a potent photoreactive general anesthetic derivative of propofol” (J Med Chem, 2011)
Converted amounts (≈) assume the structure as drawn. The source made the active and inactive calls. The rule behind the calls is not given here.

Experiments:
[1] = biological target: T1, GABA-A receptor; alpha-1/beta-3/gamma-2 (Homo sapiens) (UniProt P14867+P18507+P28472); assay: Increase of [3H]-flunitrazepam binding to alpha1beta3gamma2 GABAA receptor expressed in HEK293S-TetR cells at 0.1 to 40 uM after 1 hr by liquid scintillation counting relative to control; type: cell-based
Outline: (§1)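 Membranes from HEK293S-TetR cells expressing α1β3γ2 GABAA receptors (200 μg protein) in 10 mM phosphate pH 7.4, 200 mM KCl, 1 mM EDTA. Incubated with 3 nM [3H]muscimol or 1.5 nM [3H]flunitrazepam plus drug for 1 h at 4°C. Nonspecific binding was set with 1 mM GABA or 1 mM flurazepam. Filtered onto PEI-treated filters, then scintillation-counted; triplicates.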

[2] = Aqueous solubility of the compound in water
[3] = biological target: GABA-A receptor; agonist GABA site; assay: Agonist activity at human alpha1beta2gamma2L GABAA receptor expressed in Xenopus oocytes assessed as potentiation of channel current response by two-electrode voltage clamp electrophysiology assay; type: functional, cell-based; conditions: oocyte
[4] = biological target: T1, GABA-A receptor; alpha-1/beta-3/gamma-2 (Homo sapiens); assay: Increase of [3H]-flunitrazepam binding to alpha1beta3gamma2 GABAA receptor expressed in HEK293S-TetR cells at >30 uM after 1 hr by liquid scintillation counting; type: cell-based; outline: as §1
[5] = biological target: T1, GABA-A receptor; alpha-1/beta-3/gamma-2 (Homo sapiens); assay: Increase of [3H]muscimol binding to alpha1beta3gamma2 GABAA receptor expressed in HEK293S-TetR cells after 1 hr by liquid scintillation counting relative to control; type: cell-based; outline: as §1
[6] = biological target: T1, GABA-A receptor; alpha-1/beta-3/gamma-2 (Homo sapiens); assay: Increase of [3H]-flunitrazepam binding to alpha1beta3gamma2 GABAA receptor expressed in HEK293S-TetR cells up to 400 uM after 1 hr by liquid scintillation counting; type: cell-based; outline: as §1
[7] = biological target: GABA-A receptor; agonist GABA site; assay: Agonist activity at human alpha1beta2gamma2L GABAA receptor expressed in Xenopus oocytes assessed as potentiation of GABA-induced current response by two-electrode voltage clamp electrophysiology assay; type: functional, cell-based; conditions: oocyte
[8] = biological target: T2, GABA-A receptor; agonist GABA site (Homo sapiens) (UniProt P14867+P47870+P28472+P48169+P34903+P18505+P47869+P31644+Q16445); assay: Agonist activity at human alpha1beta2gamma2L GABAA receptor expressed in Xenopus oocytes assessed as potentiation of channel current response by two-electrode voltage clamp electrophysiology assay relative to control; type: functional, cell-based; conditions: Oocyte
[9] = Antagonist activity at Torpedo californica nACh receptor expressed in Xenopus oocytes assessed as inhibition of acetylcholine-induced current response; type: functional, cell-based; conditions: Tetronarce californica, Oocyte
Outline: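 Torpedo nACh receptor cRNA (2α:1β:1γ:1δ, ~25 ng) injected into Xenopus oocytes. Two-electrode clamp at −50 mV in ND96. Currents were evoked by 10 μM ACh (~EC20), then by ACh plus 1–100 μM drug for 15–20 s with ~3 min washes. Currents were normalized to the ACh response and fit to a logistic inhibition equation; 3 oocytes.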

Xenopus laevis = assay: Anesthetic activity in Xenopus laevis tadpoles assessed as loss of righting reflexes; type: functional, organism-based; conditions: Tadpole
Outline: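 Xenopus tadpoles in groups of 5 were held in 2.5 mM Tris HCl pH 7.4 under low light at seven concentrations from 1.0 to 20 μM, with ethanol ≤5 mM. Each animal was flipped every 10 min until a stable response, usually at 40 min. LoRR meant failure to right within 5 s. Only animals that recovered overnight were analysed. Quantal scores were fit to a logistic equation.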

Tetronarce californica [10] = assay: Binding affinity to Torpedo californica nACh-delta receptor assessed as photoincorporation at 1.7 uM by SDS-PAGE followed by fluorography analysis in presence of propofol; conditions: tested as the 3H-labelled form
Outline: (§2)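 Torpedo californica electric-organ nACh receptor-rich membranes at 2 mg/mL in Torpedo saline pH 7.0 with 1 mM oxidized glutathione. Membranes were equilibrated 30 min with 1.7 μM [3H]ligand alone or with 100 μM tetracaine, 100 μM phencyclidine, 300 μM propofol and/or 1 mM carbamylcholine. Samples were UV-irradiated at 365 nm on ice for 30 min. Read-out: 8% SDS-PAGE, fluorography (2 weeks) and scintillation counting of gel bands.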

Tetronarce californica [11] = assay: Binding affinity to Torpedo californica nACh-alpha receptor assessed as photoincorporation at 1.7 uM by SDS-PAGE followed by fluorography analysis in presence of carbamylcholine; conditions: tested as the 3H-labelled form; outline: as §2
Tetronarce californica [12] = assay: Binding affinity to Torpedo californica nACh-delta receptor assessed as photoincorporation at 1.7 uM by SDS-PAGE followed by fluorography analysis in presence of tetracaine; conditions: tested as the 3H-labelled form; outline: as §2
Tetronarce californica [13] = assay: Binding affinity to Torpedo californica nACh-gamma receptor assessed as photoincorporation at 1.7 uM by SDS-PAGE followed by fluorography analysis; conditions: tested as the 3H-labelled form; outline: as §2
Tetronarce californica [14] = assay: Binding affinity to Torpedo californica nACh-beta receptor assessed as photoincorporation at 1.7 uM by SDS-PAGE followed by fluorography analysis; conditions: tested as the 3H-labelled form; outline: as §2
Tetronarce californica [15] = assay: Binding affinity to Torpedo californica nACh-gamma receptor assessed as photoincorporation at 1.7 uM by SDS-PAGE followed by fluorography analysis in presence of tetracaine; conditions: tested as the 3H-labelled form; outline: as §2
[16] = Chemical stability of the compound in 0.01 M Tris-HCl buffer at pH 7.4 at 4 degC after 2.5 days; type: physicochemical; conditions: pH 7.4, 60 h
Outline: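 Held near saturation in buffer at 4°C for at least 2.5 days, then analysed by reverse-phase HPLC.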

[17] = Aqueous solubility of the compound in 0.01 M Tris-HCl buffer at pH 7.4; type: physicochemical
Tetronarce californica [18] = assay: Binding affinity to Torpedo californica nACh-beta receptor assessed as photoincorporation at 1.7 uM by SDS-PAGE followed by fluorography analysis in presence of tetracaine; conditions: tested as the 3H-labelled form; outline: as §2
[19] = Binding affinity to Na+/K+ ATPase alpha assessed as photoincorporation at 1.7 uM by SDS-PAGE followed by fluorography analysis; conditions: tested as the 3H-labelled form; outline: as §2
Tetronarce californica [20] = assay: Binding affinity to Torpedo californica nACh-beta receptor assessed as photoincorporation at 1.7 uM by SDS-PAGE followed by fluorography analysis in presence of phencyclidine; conditions: tested as the 3H-labelled form; outline: as §2
[21] = biological target: T3, 43 kDa receptor-associated protein of the synapse (Homo sapiens) (UniProt Q13702); assay: Binding affinity to RAPsyn assessed as photoincorporation at 1.7 uM by SDS-PAGE followed by fluorography analysis; conditions: tested as the 3H-labelled form; outline: as §2
T3 sequence (whole entry): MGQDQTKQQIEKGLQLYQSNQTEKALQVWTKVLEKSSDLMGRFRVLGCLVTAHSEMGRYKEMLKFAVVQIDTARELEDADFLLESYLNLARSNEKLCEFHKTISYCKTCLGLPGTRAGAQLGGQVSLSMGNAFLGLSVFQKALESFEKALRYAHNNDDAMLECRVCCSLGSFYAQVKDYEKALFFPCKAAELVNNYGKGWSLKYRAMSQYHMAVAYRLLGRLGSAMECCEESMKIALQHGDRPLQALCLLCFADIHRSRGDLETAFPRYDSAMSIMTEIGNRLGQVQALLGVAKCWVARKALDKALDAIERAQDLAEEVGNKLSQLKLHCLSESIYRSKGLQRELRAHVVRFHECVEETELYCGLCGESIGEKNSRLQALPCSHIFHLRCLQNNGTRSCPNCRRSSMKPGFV

Tetronarce californica [22] = assay: Binding affinity to Torpedo californica nACh-alpha receptor assessed as increase photoincorporation at 1.7 uM by SDS-PAGE followed by fluorography analysis in presence of carbamylcholine and propofol; conditions: tested as the 3H-labelled form; outline: as §2
[23] = biological target: T2, GABA-A receptor; agonist GABA site (Homo sapiens); assay: Agonist activity at human alpha1beta2gamma2L GABAA receptor expressed in Xenopus oocytes assessed as potentiation of GABA-induced current response at 100 uM by two-electrode voltage clamp electrophysiology assay relative to control; type: functional, cell-based; conditions: Oocyte
Tetronarce californica [24] = assay: Binding affinity to Torpedo californica nACh-gamma receptor assessed as photoincorporation at 1.7 uM by SDS-PAGE followed by fluorography analysis in presence of phencyclidine; conditions: tested as the 3H-labelled form; outline: as §2
Tetronarce californica [25] = assay: Binding affinity to Torpedo californica nACh-beta receptor assessed as photoincorporation at 1.7 uM by SDS-PAGE followed by fluorography analysis in presence of propofol; conditions: tested as the 3H-labelled form; outline: as §2
Tetronarce californica [26] = assay: Binding affinity to Torpedo californica nACh-delta receptor assessed as photoincorporation at 1.7 uM by SDS-PAGE followed by fluorography analysis in presence of carbamylcholine; conditions: tested as the 3H-labelled form; outline: as §2
[27] = Binding affinity to VDAC assessed as photoincorporation at 1.7 uM by SDS-PAGE followed by fluorography analysis; conditions: tested as the 3H-labelled form; outline: as §2
Tetronarce californica [28] = assay: Binding affinity to Torpedo californica nACh-delta receptor assessed as photoincorporation at 1.7 uM by SDS-PAGE followed by fluorography analysis; conditions: tested as the 3H-labelled form; outline: as §2
Tetronarce californica [29] = assay: Binding affinity to Torpedo californica nACh-beta receptor assessed as photoincorporation at 1.7 uM by SDS-PAGE followed by fluorography analysis in presence of carbamylcholine; conditions: tested as the 3H-labelled form; outline: as §2
[30] = biological target: T2, GABA-A receptor; agonist GABA site (Homo sapiens); assay: Agonist activity at human alpha1beta2gamma2L GABAA receptor expressed in Xenopus oocytes assessed as potentiation of GABA-induced current response at 6 uM by two-electrode voltage clamp electrophysiology assay relative to control; type: functional, cell-based; conditions: Oocyte
Tetronarce californica [31] = assay: Binding affinity to Torpedo californica nACh-gamma receptor assessed as photoincorporation at 1.7 uM by SDS-PAGE followed by fluorography analysis in presence of carbamylcholine; conditions: tested as the 3H-labelled form; outline: as §2
Tetronarce californica [32] = assay: Binding affinity to Torpedo californica nACh-gamma receptor assessed as photoincorporation at 1.7 uM by SDS-PAGE followed by fluorography analysis in presence of propofol; conditions: tested as the 3H-labelled form; outline: as §2
Tetronarce californica [33] = assay: Binding affinity to Torpedo californica nACh-delta receptor assessed as photoincorporation at 1.7 uM by SDS-PAGE followed by fluorography analysis in presence of phencyclidine; conditions: tested as the 3H-labelled form; outline: as §2
Tetronarce californica [34] = assay: Binding affinity to Torpedo californica nACh-alpha receptor assessed as decrease photoincorporation at 1.7 uM by SDS-PAGE followed by fluorography analysis in presence of carbamylcholine and phencyclidine; parameters: scale not given: the % may be the effect or the level left; conditions: tested as the 3H-labelled form; outline: as §2

CC(C)c1cccc(C(C)C)c1O [PROPOFOL]
fold change (FC) [1]: 2 | solubility [2]: 1000 µM (≈ 178 µg/mL) | EC50 [3]: 50 µM | Activity [4]: inactive | fold change (FC) [5]: 2.4 | Activity [6]: inactive | EC50 [7]: 5.2 µM | Activity [8]: 45% | IC50 [9]: 7.3 µM | EC50 (Xenopus laevis): 2.2 µM

CC(C)c1cc(CCCC2(C)N=N2)cc(C(C)C)c1O
Activity (Tetronarce californica [10]): < 20% | Activity (Tetronarce californica [11]): 100% | Activity (Tetronarce californica [12]): < 20% | Activity (Tetronarce californica [13]): Active | Activity (Tetronarce californica [14]): Active | Activity (Tetronarce californica [15]): < 20% | Stability [16]: Stable | solubility [17]: 73 µM (≈ 20 µg/mL) | fold change (FC) [1]: 1.6 | Activity (Tetronarce californica [18]): < 20% | Activity [19]: Active | Activity (Tetronarce californica [20]): < 20% | Activity [21]: Active | Activity (Tetronarce californica [22]): 20% | EC50 [3]: 15 µM | fold change (FC) [23]: 20 | Activity (Tetronarce californica [24]): < 20% | Activity [4]: Active | fold change (FC) [5]: 1.6 | Activity (Tetronarce californica [25]): < 20% | Activity (Tetronarce californica [26]): < 20% | Activity [27]: Active | Activity (Tetronarce californica [28]): Active | Activity [6]: inactive | EC50 [7]: 4.5 µM | Activity (Tetronarce californica [29]): < 20% | fold change (FC) [30]: 9 | Activity (Tetronarce californica [31]): < 20% | Activity (Tetronarce californica [32]): < 20% | Activity [8]: 10% | Activity (Tetronarce californica [33]): < 20% | Activity (Tetronarce californica [34]): 20% | IC50 [9]: 4 µM | EC50 (Xenopus laevis): 3.2 µM
